In publication PMC4029506 (Bioorganic & medicinal chemistry, 2014):
Blank lines part the entries; values can stand above or below the compound they belong to.

Tests used:
Hemiketal / hydrate = type: physicochemical; settings: for hydrate (gem diol) formation at 24 h: 7% D2O–DMSO-d6, 24 h; for hydrate (gem diol) formation initially: 7% D2O–DMSO-d6, initially; for hemiketal formation: in CD3OD
[1] = tested on: serine hydrolases in the mouse brain proteome including KIAA1363, MAGL, and ABHD6; experiment: Activity-based protein profile; type: biochemical; settings: both enantiomers; mouse brain proteome 1 mg/mL, FP-rhodamine 100 nM, 10 nM to 100 μM
[2] = target: T1, purified recombinant rat FAAH (rFAAH) (Rattus norvegicus, UniProt P97612); experiment: FAAH enzyme inhibition assay; type: biochemical; settings: for fold loss in activity / fold less potent than 3 against FAAH: relative to 3
T1 sequence (P97612 30-579 limits assumed): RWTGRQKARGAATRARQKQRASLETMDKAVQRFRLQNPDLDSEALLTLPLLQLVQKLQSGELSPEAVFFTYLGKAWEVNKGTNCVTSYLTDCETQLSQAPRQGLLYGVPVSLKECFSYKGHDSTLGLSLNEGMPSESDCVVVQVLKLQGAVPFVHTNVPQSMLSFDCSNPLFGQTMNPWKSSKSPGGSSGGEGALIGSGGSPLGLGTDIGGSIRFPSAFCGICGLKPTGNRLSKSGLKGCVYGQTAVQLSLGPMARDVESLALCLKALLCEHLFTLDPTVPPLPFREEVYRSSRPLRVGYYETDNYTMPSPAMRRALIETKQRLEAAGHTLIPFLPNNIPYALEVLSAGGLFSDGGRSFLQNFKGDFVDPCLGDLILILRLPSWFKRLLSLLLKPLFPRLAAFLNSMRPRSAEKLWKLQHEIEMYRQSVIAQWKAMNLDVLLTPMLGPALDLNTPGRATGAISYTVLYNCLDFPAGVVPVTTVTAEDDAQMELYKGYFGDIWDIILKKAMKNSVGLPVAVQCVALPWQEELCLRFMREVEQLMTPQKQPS

[3] = Epimerization in assay buffer without enzyme, monitored by chiral HPLC; type: physicochemical; settings: assay buffer pH 9.1, without enzyme, 30 min
Summary of the method: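 Test compound dissolved in DMSO and added to assay buffer (pH 9.1) with no enzyme. Enantiopurity was followed by chiral HPLC over a 30 min exposure. Loss of enantiomeric excess is reported as percent change.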

[4] = Racemization after dissolution in a variety of solvents; type: physicochemical; settings: 5% Et3N in EtOAc
vanilloid receptors = settings: cited from earlier work
P450 3A4 = settings: cited from earlier work
P450 2C9 = settings: cited from earlier work
FAAH = settings: cited from earlier work
cannabinoid CB1 receptor = settings: cited from earlier work
[5] = tested on: human ether-a-go-go related gene (hERG); settings: cited from earlier work
[6] = previously observed; cited from earlier work
cannabinoid CB2 receptor = settings: cited from earlier work
P450 2D6 = settings: cited from earlier work

SMILES: COC(=O)c1cccc(-c2cnc(C(=O)C3CCc4cc(Oc5ccccc5)ccc4O3)o2)n1 (stereo not drawn) [compound 15]
hydrate (gem diol) formation at 24 h (Hemiketal / hydrate): 27%
hydrate (gem diol) formation initially (Hemiketal / hydrate): no gem diol detected
hemiketal formation (Hemiketal / hydrate): 45%

SMILES: O=C(c1ncc(-c2ccccn2)o1)C1CCc2cc(Oc3ccccc3)ccc2O1 (stereo not drawn) [compound 14]
hydrate (gem diol) formation at 24 h (Hemiketal / hydrate): 25%
hydrate (gem diol) formation initially (Hemiketal / hydrate): no gem diol detected
hemiketal formation (Hemiketal / hydrate): 34%
selectivity for FAAH over all other serine hydrolases [1]: > 200 fold
fold loss in activity / fold less potent than 3 against FAAH [2]: 8 fold
fold reduction in activity upon introduction of the C5-pyridine substituent (14 vs 16) ([2]; relative to 16): 2 fold
total change in ee (loss of enantiopurity) [3]: −4.4%
racemization within the first hour [4]: significant racemization
time to complete epimerization ([4]; continued exposure): ≤ 48 h

SMILES: O=C(c1ncc(-c2ccccn2)o1)[C@H]1CCc2cc(Oc3ccccc3)ccc2C1 [compound 3, reference compound]
hydrate (gem diol) or hemiketal formation (Hemiketal / hydrate; CD3OD and 7% D2O–DMSO-d6): no detectable

SMILES: O=C(CCCCCCc1ccccc1)c1ncc(-c2ccccn2)o1 [compound 2]
binding to vanilloid receptors (vanilloid receptors): does not bind
inhibition of P450 3A4 (P450 3A4): does not inhibit
inhibition of P450 2C9 (P450 2C9): does not inhibit
antinociception in FAAH knockout mice (FAAH; FAAH knockout mice): No antinociception
in vivo activity (FAAH): antinociceptive and anti-inflammatory activity
levels of anandamide in vivo (FAAH): increases
binding to CB1 (cannabinoid CB1 receptor): does not bind
inhibition of hERG [5]: does not inhibit
hydrated (gem diol) state in solution [6]: do not adopt a hydrated (gem diol) state
binding to CB2 (cannabinoid CB2 receptor): does not bind
inhibition of P450 2D6 (P450 2D6): does not inhibit

Continued, in another order:

fold difference in potency between the two enantiomers ([2]; FAAH inhibition): 1.6 fold
SMILES: O=C(c1ncc(I)o1)C1COc2cc(Oc3ccccc3)ccc2C1 (stereo not drawn) [compound 54]

hydrate (gem diol) formation at 24 h (Hemiketal / hydrate): 13%
hydrate (gem diol) formation initially (Hemiketal / hydrate): no gem diol detected
hemiketal formation (Hemiketal / hydrate): 38%
total change in ee (loss of enantiopurity) [3]: −6.8%
SMILES: O=C(c1ncco1)C1CCc2cc(Oc3ccccc3)ccc2O1 (stereo not drawn) [compound 16]

fold loss in activity / fold less potent than 3 against FAAH [2]: 2- to 4 fold
total change in ee (loss of enantiopurity) [3]: −1.7%
SMILES: O=C(c1ncc(-c2ccccn2)o1)C1COc2cc(Oc3ccccc3)ccc2C1 (stereo not drawn) [compound 47]
selectivity for FAAH over all other serine hydrolases [1]: > 200 fold

potency relative to the unsubstituted parent oxazoles ([2]; installation of the pyridine substituent at C5): roughly equipotent
fold less active than either 2 or 3 ([2]; relative to 2 or 3): 4 fold
fold loss in activity / fold less potent than 3 against FAAH [2]: 2- to 4 fold
total change in ee (loss of enantiopurity) [3]: −4.8%
SMILES: O=C(c1ncc(-c2ccccn2)o1)C1COc2cc(OCc3ccccc3)ccc2C1 (stereo not drawn) [compound 46]
